Active and inactive are the calls of the source. No cut-off for these calls is given here.
Legend:
MCF-10A [1] = assay: Disruption of cell integrity in human MCF10A cells at 10 ug/ml by immunofluorescence analysis relative to control; type: ADME, cell-based
MCF-10A [2] = assay: Growth inhibition of human MCF10A cells at 10 ug/ml by MTT assay; type: cell-based; settings: mcf-10a
MCF-10A [3] = assay: Disruption of microfilament organization in human MCF10A cells at 10 ug/ml by immunofluorescence analysis relative to control; type: ADME, cell-based
MCF-10A [4] = assay: Growth inhibition of human MCF10A cells at 20 ug/ml by MTT assay; type: cell-based; settings: mcf-10a
MCF-10A [5] = assay: Antimigratory activity against human MCF10A cells at 10 ug/ml by wound-healing assay; type: ADME, cell-based
In short: (§1)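 Scratch wound-healing: monolayers wounded with a p200 pipette tip, kept with or without complex; images taken at 0 and 24 h; reference lines drawn equidistant.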

MCF-10A [6] = assay: Growth inhibition of human MCF10A cells at 30 ug/ml by MTT assay; type: cell-based; settings: mcf-10a
MCF-10A [7] = assay: Growth inhibition of human MCF10A cells at 5 ug/ml by MTT assay; type: cell-based; settings: mcf-10a
MCF7 [8] = assay: Induction of apoptosis in human MCF7 cells assessed as intracellular ROS production measured as mean fluorescence intensity at 5 ug/ml using DCFH-DA staining-based flow cytometry (reference value: 101.50 no unit); type: functional, cell-based
COLO 205 [9] = assay: Growth inhibition of human COLO205 cells at 20 ug/ml by MTT assay; type: functional
MCF7 [10] = assay: Induction of apoptosis in human MCF7 cells assessed as intracellular ROS production measured as mean fluorescence intensity at 2.5 ug/ml using DCFH-DA staining-based flow cytometry (reference value: 101.50 no unit); type: functional, cell-based
MCF7 [11] = assay: Induction of apoptosis in human MCF7 cells assessed as viable cells at 10 ug/ml after 24 hrs by annexin-V FITC/propidium iodide staining-based flow cytometry (reference value: 98.1%); type: functional, cell-based
In short: (§2)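 Apoptosis in MCF-7 after 24 h exposure to 5, 10 or 20 μg/mL complex; annexin-V-FITC/PI staining with flow cytometry. Quadrants: Q3 live, Q4 apoptotic, Q2 necrotic or late apoptotic.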

MCF7 [12] = assay: Growth inhibition of human MCF7 cells at 30 ug/ml by MTT assay; type: functional
MCF7 [13] = assay: Induction of apoptosis in human MCF7 cells assessed as necrotic cells at 20 ug/ml after 24 hrs by annexin-V FITC/propidium iodide staining-based flow cytometry (reference value: 0.3%); type: functional, cell-based; in short: as §2
COLO 205 [14] = assay: Growth inhibition of human COLO205 cells at 5 ug/ml by MTT assay; type: functional
HepG2 [15] = assay: Growth inhibition of human HepG2 cells at 10 ug/ml by MTT assay; type: functional
MCF7 [16] = assay: Induction of apoptosis in human MCF7 cells assessed as segmentation of nuclei at 10 ug/ml by DAPI staining-based immunofluorescence analysis relative to control; type: functional, cell-based
In short: (§3)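 Nuclear morphology of control and 10 μg/mL-treated MCF-7 cells visualised by DAPI staining under fluorescence microscopy.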

MCF7 [17] = assay: Cell cycle arrest in human MCF7 cells assessed as accumulation at G2/M phase at 2.5 ug/ml after 24 hrs by propidium iodide staining-based flow cytometry (reference value: 7.43 +/- 0.98%); type: functional
MCF7 [18] = assay: Induction of apoptosis in human MCF7 cells assessed as viable cells at 20 ug/ml after 24 hrs by annexin-V FITC/propidium iodide staining-based flow cytometry (reference value: 98.1%); type: functional, cell-based; in short: as §2
MCF7 [19] = assay: Induction of apoptosis in human MCF7 cells assessed as late apoptotic cells at 10 ug/ml after 24 hrs by annexin-V FITC/propidium iodide staining-based flow cytometry (reference value: 1.0%); type: functional, cell-based; in short: as §2
MCF7 [20] = assay: Induction of apoptosis in human MCF7 cells assessed as caspase 8 activation at 20 ug/ml by fluorometric analysis (reference value: 100%); type: functional, cell-based
In short: (§4)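 Caspase-3, -8 and -9 activities read fluorometrically in whole-cell extracts of treated MCF-7; mean ± standard deviation of three independent experiments.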

MCF7 [21] = assay: Disruption of microfilament organization in human MCF7 cells at 10 ug/ml by immunofluorescence analysis; type: functional, cell-based
MCF7 [22] = assay: Disruption of cell morphology in human MCF7 cells assessed as deformed shrunk cell tails at 10 ug/ml by atomic force microscopy relative to control; type: functional, cell-based
In short: (§5)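 AFM high-resolution topography and force measurements on control MCF-7 cells and cells treated with 10 μg/mL complex, assessing surface ultrastructure, rigidity and tip-cell adhesion force.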

MCF7 [23] = assay: Induction of apoptosis in human MCF7 cells assessed as gatheration of condensed chromatin at periphery of nuclear membrane at 10 ug/ml by DAPI staining-based immunofluorescence analysis relative to control; type: functional, cell-based; in short: as §3
COLO 205 [24] = assay: Growth inhibition of human COLO205 cells at 10 ug/ml by MTT assay; type: functional
MCF7 [25] = assay: Cell cycle arrest in human MCF7 cells assessed as accumulation at G2/M phase at 5 ug/ml after 24 hrs by propidium iodide staining-based flow cytometry (reference value: 7.43 +/- 0.98%); type: functional
MCF7 [26] = assay: Antimigratory activity against human MCF7 cells at 2.5 to 20 ug/ml after 24 hrs by wound-healing assay; type: functional, cell-based; in short: as §1
MCF7 [27] = assay: Growth inhibition of human MCF7 cells at 10 ug/ml by MTT assay; type: functional
HepG2 [28] = assay: Growth inhibition of human HepG2 cells at 5 ug/ml by MTT assay; type: functional
MCF7 [29] = assay: Induction of apoptosis in human MCF7 cells assessed as early apoptotic cells at 5 ug/ml after 24 hrs by annexin-V FITC/propidium iodide staining-based flow cytometry (reference value: 0.5%); type: functional, cell-based; in short: as §2
MCF7 [30] = assay: Cell cycle arrest in human MCF7 cells assessed as accumulation at G2/M phase at 20 ug/ml after 24 hrs by propidium iodide staining-based flow cytometry (reference value: 7.43 +/- 0.98%); type: functional
MCF7 [31] = assay: Induction of apoptosis in human MCF7 cells assessed as caspase 9 activation at 20 ug/ml by fluorometric analysis (reference value: 100%); type: functional, cell-based; in short: as §4
MCF7 [32] = assay: Induction of apoptosis in human MCF7 cells assessed as early apoptotic cells at 10 ug/ml after 24 hrs by annexin-V FITC/propidium iodide staining-based flow cytometry (reference value: 0.5%); type: functional, cell-based; in short: as §2
HepG2 [33] = assay: Growth inhibition of human HepG2 cells at 30 ug/ml by MTT assay; type: functional
MCF7 [34] = assay: Cell cycle arrest in human MCF7 cells assessed as accumulation at G2/M phase at 10 ug/ml after 24 hrs by propidium iodide staining-based flow cytometry (reference value: 7.43 +/- 0.98%); type: functional
MCF7 [35] = assay: Induction of apoptosis in human MCF7 cells assessed as disruption of mitochondrial membrane potential measured as mean fluorescence intensity at 10 ug/ml by rhodamine 123 staining-based flow cytometry (reference value: 3094 no unit); type: functional, cell-based
HepG2 [36] = assay: Growth inhibition of human HepG2 cells at 20 ug/ml by MTT assay; type: functional
MCF7 [37] = assay: Induction of apoptosis in human MCF7 cells assessed as intracellular ROS production measured as mean fluorescence intensity at 10 ug/ml using DCFH-DA staining-based flow cytometry (reference value: 101.50 no unit); type: functional, cell-based
HepG2 [38] = assay: Growth inhibition of human HepG2 cells by MTT assay; type: functional, cell-based
MCF7 [39] = assay: Induction of apoptosis in human MCF7 cells assessed as necrotic cells at 5 ug/ml after 24 hrs by annexin-V FITC/propidium iodide staining-based flow cytometry (reference value: 0.3%); type: functional, cell-based; in short: as §2
MCF7 [40] = assay: Growth inhibition of human MCF7 cells at 5 ug/ml by MTT assay; type: functional
COLO 205 [41] = assay: Growth inhibition of human COLO205 cells by MTT assay; type: functional, cell-based
MCF7 [42] = assay: Growth inhibition of human MCF7 cells by MTT assay; type: functional, cell-based
MCF7 [43] = assay: Induction of apoptosis in human MCF7 cells assessed as caspase 3 activation at 20 ug/ml by fluorometric analysis (reference value: 100%); type: functional, cell-based; in short: as §4
MCF7 [44] = assay: Growth inhibition of human MCF7 cells at 20 ug/ml by MTT assay; type: functional
MCF7 [45] = assay: Induction of apoptosis in human MCF7 cells assessed as late apoptotic cells at 20 ug/ml after 24 hrs by annexin-V FITC/propidium iodide staining-based flow cytometry (reference value: 1.0%); type: functional, cell-based; in short: as §2
MCF7 [46] = assay: Induction of apoptosis in human MCF7 cells assessed as disruption of mitochondrial membrane potential measured as mean fluorescence intensity at 5 ug/ml by rhodamine 123 staining-based flow cytometry (reference value: 3094 no unit); type: functional, cell-based
MCF7 [47] = assay: Disruption of cell integrity in human MCF7 cells at 10 ug/ml by immunofluorescence analysis; type: functional, cell-based
In short: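 MCF-7 cells treated with complex at various concentrations; α-tubulin stained with Tubulin-Tracker red and fibre network imaged by immunofluorescence microscopy.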

MCF7 [48] = assay: Disruption of cell morphology in human MCF7 cells assessed as decrease in tip-cell adhesion force at 10 ug/ml by atomic force microscopy relative to control; type: functional, cell-based; in short: as §5
MCF7 [49] = assay: Induction of apoptosis in human MCF7 cells assessed as early apoptotic cells at 20 ug/ml after 24 hrs by annexin-V FITC/propidium iodide staining-based flow cytometry (reference value: 0.5%); type: functional, cell-based; in short: as §2
MCF7 [50] = assay: Induction of apoptosis in human MCF7 cells assessed as late apoptotic cells at 5 ug/ml after 24 hrs by annexin-V FITC/propidium iodide staining-based flow cytometry (reference value: 1.0%); type: functional, cell-based; in short: as §2
COLO 205 [51] = assay: Growth inhibition of human COLO205 cells at 30 ug/ml by MTT assay; type: functional
MCF7 [52] = assay: Induction of apoptosis in human MCF7 cells assessed as disruption of mitochondrial membrane potential measured as mean fluorescence intensity at 20 ug/ml by rhodamine 123 staining-based flow cytometry (reference value: 3094 no unit); type: functional, cell-based
MCF7 [53] = assay: Induction of apoptosis in human MCF7 cells assessed as necrotic cells at 10 ug/ml after 24 hrs by annexin-V FITC/propidium iodide staining-based flow cytometry (reference value: 0.3%); type: functional, cell-based; in short: as §2
MCF7 [54] = assay: Induction of apoptosis in human MCF7 cells assessed as viable cells at 5 ug/ml after 24 hrs by annexin-V FITC/propidium iodide staining-based flow cytometry (reference value: 98.1%); type: functional, cell-based; in short: as §2

5-hydroxy-2-phenyl-7-(triphenylgermyloxy)-4H-chromen-4-one ethanol [listing 1 of 2 here]
Activity (MCF-10A [1]): Non-toxic | growth inhibition (GI) (MCF-10A [2]): 12.3% | Activity (MCF-10A [3]): Non-toxic | growth inhibition (GI) (MCF-10A [4]): 23.67% | Activity (MCF-10A [5]): Toxic | growth inhibition (GI) (MCF-10A [6]): 27.25% | growth inhibition (GI) (MCF-10A [7]): 4.822%

5-hydroxy-2-phenyl-7-(triphenylgermyloxy)-4H-chromen-4-one ethanol [listing 2 of 2 here]
Flu intensity (MCF7 [8]): 107 | growth inhibition (GI) (COLO 205 [9]): 20.3% | Flu intensity (MCF7 [10]): 87.1 | Activity (MCF7 [11]): 88.1% | growth inhibition (GI) (MCF7 [12]): 42.1% | Activity (MCF7 [13]): 0.6% | growth inhibition (GI) (COLO 205 [14]): 5.85% | growth inhibition (GI) (HepG2 [15]): 20.3% | Activity (MCF7 [16]): Active | Activity (MCF7 [17]): 8.73% | Activity (MCF7 [18]): 74.5% | Activity (MCF7 [19]): 6.2% | Activity (MCF7 [20]): 181% | Activity (MCF7 [21]): Active | Activity (MCF7 [22]): Active | Activity (MCF7 [23]): Active | growth inhibition (GI) (COLO 205 [24]): 12.1% | Activity (MCF7 [25]): 15.8% | Activity (MCF7 [26]): Active | growth inhibition (GI) (MCF7 [27]): 19.2% | growth inhibition (GI) (HepG2 [28]): 7.95% | Activity (MCF7 [29]): 1.5% | Activity (MCF7 [30]): 30.9% | Activity (MCF7 [31]): 286% | Activity (MCF7 [32]): 5.1% | growth inhibition (GI) (HepG2 [33]): 36.7% | Activity (MCF7 [34]): 24.5% | Flu intensity (MCF7 [35]): 1370 | growth inhibition (GI) (HepG2 [36]): 31.1% | Flu intensity (MCF7 [37]): 126 | growth inhibition (GI) (HepG2 [38]): Dose-dependent effect | Activity (MCF7 [39]): 0.5% | growth inhibition (GI) (MCF7 [40]): 7.01% | growth inhibition (GI) (COLO 205 [41]): Dose-dependent effect | growth inhibition (GI) (MCF7 [42]): Dose-dependent effect | Activity (MCF7 [43]): 214% | growth inhibition (GI) (MCF7 [44]): 31.3% | Activity (MCF7 [45]): 5.4% | Flu intensity (MCF7 [46]): 1980 | Activity (MCF7 [47]): Active | Activity (MCF7 [48]): Active | Activity (MCF7 [49]): 19.5% | Activity (MCF7 [50]): 3.2% | growth inhibition (GI) (COLO 205 [51]): 31.6% | Flu intensity (MCF7 [52]): 1480 | Activity (MCF7 [53]): 0.7% | Activity (MCF7 [54]): 94.9%
